The subject of data set [1] is Respiratory syncytial virus. Nature of the data set: Antiviral activity against Respiratory syncytial virus Long infected in human Hep2 cells assessed as reduction in virus-induced cytopathogenicity by Cell Titer-Glo assay. Conditions: HEp-2. The format is functional, organism-based. Background: Damage to the host cells serves as the signal in cytopathic effect assays.

Data set [2] deals with HEp-2. As to the kind of experiment: Cytotoxicity against human Hep2 cells by Cell Titer-Glo assay. The format is cell-based. A general note: ATP-based viability assays read luminescence as a measure of living cells.
A short description of data set [3]: Selectivity index, ratio of CC50 for human Hep2 cells to EC50 for Respiratory syncytial virus Long infected in human Hep2 cells.
The subject of data set [4] is Respiratory syncytial virus. Nature of the data set: Antiviral activity against Respiratory syncytial virus Long infected in human Hep2 cells assessed as log reduction in virus titer at 25 uM by virus plaque reduction assay. The format is functional, HEp-2. For orientation: Plaque reduction counts the foci of infection that form in a cell layer.
The nature of data set [5]: Aqueous solubility in PBS buffer. The format is physicochemical.
Data set [6] is described as follows: Chemical stability in 50% PBS/50% acetonitrile solution assessed as unchanged parent compound remaining after 48 hrs. Conditions: read-out: Stability. It is filed as physicochemical.
Data set [7] relates to Respiratory syncytial virus. Nature of the data set: Antiviral activity against Respiratory syncytial virus Long infected in human Hep2 cells assessed as post infection time duration of protection against virus-induced cytopathogenicity by Cell Titer-Glo assay. The format is functional, HEp-2. The method, boiled down:
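HEp-2 cells seeded at 10 000 cells/well, held 24 h at 37 °C, 5% CO2, then infected with hRSV Long at MOI 3.0 at time 0. Compound added at 25 μM final, in triplicate, at −1, 0, 1, 2, 3, 5, 7, 21 or 24 h pi. Incubated 6 days at 37 °C, 5% CO2. Read by Cell Titer-Glo luminescence after 30 min room-temperature equilibration and 10 min reagent incubation. Uninfected and infected untreated wells served as controls.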

Data set [8] relates to Respiratory syncytial virus. Nature of the data set: Antiviral activity against Respiratory syncytial virus Long infected in human Hep2 cells assessed as protection against virus-induced cytopathogenicity by measuring cell viability at 24 hrs post infection by Cell Titer-Glo assay. It is filed as functional, HEp-2. The method, boiled down:
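HEp-2 cells seeded at 10 000/well and held 24 h at 37 °C, 5% CO₂, then infected at time 0 with hRSV Long at MOI 3.0. Compound added at 25 μM final, in triplicate, at −1 to 24 h post-infection. After 6 days at 37 °C, plates were brought to room temperature and Cell Titer-Glo luminescence read after 10 min. Cell-only and virus-only controls were included.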

Data set [9] has as its system HEp-2. As to the kind of experiment: Cytotoxicity against uninfected human Hep2 cells assessed as cell viability at 25 uM measured after 144 hrs by Cell Titer-Glo assay. The format is cell-based. Conditions: hep-2, 144 h. In short, it runs like this: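 Uninfected HEp-2 cells were given compound at 25 μM at time point 0. Viability was read by Cell Titer-Glo after 144 h.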

The results in this text go back to ChEMBL document CHEMBL2169872, “(S)-N-(2,5-Dimethylphenyl)-1-(quinoline-8-ylsulfonyl)pyrrolidine-2-carboxamide as a small molecule inhibitor probe for the study of respiratory syncytial virus infection” (J Med Chem, 2012).

SMILES strings stand for the structures. Values after ≈ are worked out from the molar mass of the structure shown.

One may read the EC50 as the concentration giving half of the maximal effect. A word on the CC50: it is the concentration that lowers cell viability or growth by half. Low values mean greater toxicity to the cells, high ones lower toxicity to the cells. Usually solubility stands for the concentration that dissolves in the medium under given conditions.

On to `Cc1cccc(C)c1NC(=O)[C@@H]1CCCN1S(=O)(=O)c1cccc2cccnc12`, for which, in [1], the 50% effective concentration (EC50) was > 50 µM. Also, the CC50 in the data set on HEp-2 [2] was > 50 µM.

For `Cc1ccc(NC(=O)CN(C)S(=O)(=O)c2cccc3cccnc23)c(C)c1`, the half-maximal effective concentration (EC50) in data set [1] was > 50 µM. Also, the CC50 with HEp-2 [2] was > 50 µM.

In the case of `Cc1ccc(Cl)cc1NC(=O)[C@@H]1CCCN1S(=O)(=O)c1cccc2cccnc12`, in data set [1], the concentration giving a half-maximal response (EC50) was 2.2 µM. Further, the CC50 with HEp-2 [2] was determined as 10 µM.

For the compound `Cc1cccc(NC(=O)[C@@H]2CCCN2S(=O)(=O)c2cccc3cccnc23)c1`, the 50% effective concentration (EC50) in data set [1] was > 50 µM. Moreover, the midpoint of cytotoxicity in the data set on HEp-2 [2], the CC50, lay at 25.5 µM.

In the case of `Cc1ccc(NC(=O)C2CCCN2S(=O)(=O)c2cccc3cccnc23)c(C)c1` (racemic), the EC50 in data set [1] came out at 5 µM. The same compound returned a CC50 in the data set on HEp-2 [2] of 31.5 µM. Moreover, the selectivity ratio in [3] was 6.3. In addition, the FC in [4] is recorded as 2.1.

On to `Cc1ccnc(C)c1NC(=O)[C@@H]1CCCN1S(=O)(=O)c1cccc2cccnc12`, for which the half-maximal effective concentration (EC50) in [1] was > 50 µM. Also, the CC50 in the data set on HEp-2 [2] is > 50 µM.

In the case of `Cc1ccc(Cl)c(NC(=O)[C@@H]2CCCN2S(=O)(=O)c2cccc3cccnc23)c1`, the 50% effective concentration (EC50) in data set [1] is > 50 µM. Further, the half-maximal cytotoxic concentration (CC50) in the data set with HEp-2 [2] is > 50 µM.

Consider `Cc1ccc(C)c(NC(=O)[C@@H]2CCCN2S(=O)(=O)c2cccc3cccnc23)c1`, for which, in data set [1], the EC50 was determined as 2.3 µM. Moreover, the midpoint of cytotoxicity with HEp-2 [2], the CC50, lay at 30.9 µM. Further, the FC in data set [4] turned out to be 2. This compound also gave a solubility in [5] of 92.7 µg/mL (≈ 226 µM). Besides, the remaining at 48 h in data set [6] came to 95.4%. In data set [7], the Time turned out to be 1 h. The Activity in data set [8] worked out at 26%.

Take `O=C(Nc1ccccc1)[C@@H]1CCCN1S(=O)(=O)c1cccc2cccnc12`: the EC50 in data set [1] was > 50 µM. In the data set on HEp-2 [2], this compound showed a CC50 of 35.6 µM.

In the case of `Cc1ccc(NC(=O)[C@@H]2CCCN2S(=O)(=O)c2cccc3cccnc23)cc1`, the EC50 in [1] was > 50 µM. The compound further returned a CC50 in the data set with HEp-2 [2] of 31.7 µM.

`Cc1ccc(C(C)(C)C)cc1NC(=O)[C@@H]1CCCN1S(=O)(=O)c1cccc2cccnc12`: the concentration giving a half-maximal response (EC50) in data set [1] was > 50 µM. Further, the 50% cytotoxic concentration (CC50) in the data set with HEp-2 [2] was determined as 6.5 µM.

As to `Cc1ccc(NC(=O)[C@@H]2CCCN2S(=O)(=O)c2cccc3cccnc23)c(C)c1`, the concentration for a half-maximal effect (EC50) in data set [1] amounted to 2.7 µM. Besides, the midpoint of cytotoxicity with HEp-2 [2], the CC50, lay at 31.8 µM. The selectivity ratio in [3] stood at 11.8. Further, the FC in [4] turned out to be 1.

In the case of `CCc1ccccc1NC(=O)[C@@H]1CCCN1S(=O)(=O)c1cccc2cccnc12`, the EC50 in data set [1] came out at 21.2 µM. Further, in the data set with HEp-2 [2], the 50% cytotoxic concentration (CC50) is > 50 µM.

Turning to `Cc1cc(NC(=O)[C@@H]2CCCN2S(=O)(=O)c2cccc3cccnc23)n(C(C)(C)C)n1`, in [1], the EC50 was > 50 µM. Also, in the data set on HEp-2 [2], the 50% cytotoxic concentration (CC50) is > 50 µM.

Turning to `COc1ccc(C)cc1NC(=O)[C@@H]1CCCN1S(=O)(=O)c1cccc2cccnc12`, in [1], the EC50 was > 50 µM. The CC50 with HEp-2 [2] was > 50 µM.

In the case of `Cc1ccc(C(C)C)cc1NC(=O)[C@@H]1CCCN1S(=O)(=O)c1cccc2cccnc12`, the concentration giving a half-maximal response (EC50) in data set [1] is > 50 µM. In the data set on HEp-2 [2], the midpoint of cytotoxicity, the CC50, lay at 9.7 µM.

As for `Cc1ccc(NC(=O)CNS(=O)(=O)c2cccc3cccnc23)c(C)c1`, the 50% effective concentration (EC50) in [1] is > 50 µM. Also, the CC50 with HEp-2 [2] is > 50 µM.

Regarding `Cc1cc(C)cc(NC(=O)[C@@H]2CCCN2S(=O)(=O)c2cccc3cccnc23)c1`, the EC50 in data set [1] is > 50 µM. Further, the half-maximal cytotoxic concentration (CC50) in the data set with HEp-2 [2] was determined as 31.3 µM.

As to `Cc1ccc(NC(=O)C(C)NS(=O)(=O)c2cccc3cccnc23)c(C)c1` (configuration not stated), in data set [1], the concentration giving a half-maximal response (EC50) is > 50 µM. Besides, in the data set on HEp-2 [2], the CC50 was > 50 µM.

Consider `Cc1ccccc1NC(=O)[C@@H]1CCCN1S(=O)(=O)c1cccc2cccnc12`, for which, in [1], the EC50 came out at 23.8 µM. The CC50 with HEp-2 [2] is > 50 µM.

`NC(=O)c1ncn([C@@H]2O[C@H](CO)[C@@H](O)[C@H]2O)n1` [RIBAVIRIN]: in data set [1], the concentration for a half-maximal effect (EC50) was found to be 28.4 µM. The same compound gave a CC50 in the data set on HEp-2 [2] of 114 µM. The FC in data set [4] is recorded as 2.5. For the same compound, in the data set with HEp-2 [9], the Activity was determined as 90%. Also, the Time in data set [7] is 7 h.

Turning to `CC(C)c1ccccc1NC(=O)[C@@H]1CCCN1S(=O)(=O)c1cccc2cccnc12`, the EC50 in data set [1] stood at 17.6 µM. Further, it took 29.9 µM to reach half-maximal cytotoxicity in the data set with HEp-2 [2] (CC50).

As to `Cc1ccc(C(F)(F)F)cc1NC(=O)[C@@H]1CCCN1S(=O)(=O)c1cccc2cccnc12`, the half-maximal effective concentration (EC50) in data set [1] was > 50 µM. In the data set with HEp-2 [2], this compound came in with a CC50 of 4.8 µM.

As to `O=C(Nc1ccc(Cl)cc1Cl)[C@@H]1CCCN1S(=O)(=O)c1cccc2cccnc12`, the 50% effective concentration (EC50) in data set [1] was > 50 µM. Besides, the CC50 in the data set on HEp-2 [2] was > 50 µM.

Take `COc1ccc(C)c(NC(=O)[C@@H]2CCCN2S(=O)(=O)c2cccc3cccnc23)c1`: in data set [1], the 50% effective concentration (EC50) was 4.2 µM. In the data set on HEp-2 [2], this compound displayed a CC50 of 44.2 µM. Besides, the FC in [4] is 1. Moreover, the Activity with HEp-2 [9] is reported as 88%.

As to `Cc1ccc(NC(=O)[C@H]2CCCN2S(=O)(=O)c2cccc3cccnc23)c(C)c1`, in data set [1], the EC50 is > 50 µM. The compound also showed a CC50 with HEp-2 [2] of 38.1 µM. For the same compound, the selectivity ratio in [3] stood at 0.8.
